Results on 5 compounds are retold here after ChEMBL document CHEMBL1154968, “Tellimagrandin I, HCV invasion inhibitor from Rosae Rugosae Flos” (Bioorg Med Chem Lett, 2010).

A short description of data set [1]: Growth inhibition of human HepG2 cells at 10 uM. The class given is cell-based. The settings on record: read-out: GI.
The test system of data set [2] is Hepatitis C virus. The experiment in a line: Antiviral activity against E1 and E2 envelope protein expressing HCV infected in HepG2 cells assessed as inhibition of viral invasion at 10 uM after 24 hrs by SEAP reporter gene assay. It counts as functional, Hepacivirus hominis. The settings on record: HepG2, 24 h. In short, it runs like this:
(§1)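 HepG2 cells seeded at 9.0 × 10⁴ cells/mL in DMEM with 10% FBS were grown 24 h at 37 °C under 5% CO₂. Samples in DMSO were diluted in medium (final DMSO 1.0%) and added 1 h before inoculation. After a further 24 h, supernatant SEAP activity was read by fluorescence.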

The test system of data set [3] is Hepatitis C virus. In words: Antiviral activity against E1 and E2 envelope protein expressing HCV infected in HepG2 cells assessed as inhibition of viral invasion at 3 uM after 24 hrs by SEAP reporter gene assay. The settings on record: HepG2, 24 h. It counts as functional, Hepacivirus hominis. The procedure, abridged:
as §1
For orientation: Reporter assays use an easily measured gene product as a stand-in for the process of interest.

Data set [4] deals with Hepatitis C virus. In words: Antiviral activity against E1 and E2 envelope protein expressing HCV infected in HepG2 cells assessed as inhibition of viral invasion at 1 uM after 24 hrs by SEAP reporter gene assay. It counts as functional, Hepacivirus hominis. The settings on record: HepG2, 24 h. The procedure, abridged:
as §1

The subject of data set [5] is Hepatitis C virus. The experiment in a line: Antiviral activity against G envelope protein expressing HCV infected in HepG2 cells assessed as inhibition of viral invasion at 10 uM after 24 hrs by SEAP reporter gene assay. The class given is functional, Hepacivirus hominis. The settings on record: HepG2, 24 h. The procedure, abridged:
as §1

Data set [6] concerns Hepatitis C virus. In words: Antiviral activity against G envelope protein expressing HCV infected in HepG2 cells assessed as inhibition of viral invasion at 3 uM after 24 hrs by SEAP reporter gene assay. The settings on record: HepG2, 24 h. It counts as functional, Hepacivirus hominis. In short, it runs like this: as §1
Data set [7] concerns Hepatitis C virus. In words: Antiviral activity against G envelope protein expressing HCV infected in HepG2 cells assessed as inhibition of viral invasion at 1 uM after 24 hrs by SEAP reporter gene assay. The class given is functional, Hepacivirus hominis. The settings on record: HepG2, 24 h. The procedure, abridged: as §1

Turning to `O=C(O[C@H]1[C@@H]2OC(=O)c3cc(O)c(O)c(O)c3-c3c(cc(O)c(O)c3O)C(=O)OC[C@H]2OC(O)[C@@H]1OC(=O)c1cc(O)c(O)c(O)c1)c1cc(O)c(O)c(O)c1` (stereo not given in full) [Tellimagrandin I], the inhibition at 10 µM in data set [1] was 15.6%.
As for `O=C1OC[C@H]2OC(O)[C@@H]3OC(=O)c4cc(O)c(O)c(O)c4-c4c(cc(O)c(O)c4O)C(=O)O[C@H]3[C@@H]2OC(=O)c2cc(O)c(O)c(O)c2-c2c1cc(O)c(O)c2O` (stereo not given in full) [PEDUNCULAGIN], the inhibition at 10 µM in data set [2] is 81.1%; in data set [5] it was 30.9%. The results for the inhibition at 3 µM in data set [3] and in data set [6] were 58.8% and 14.8%, respectively. Also, the inhibition at 1 µM was found to be 14.6% in data set [4] and 9.4% in data set [7].
Regarding `O=C(OC[C@H]1OC(O)[C@H](OC(=O)c2cc(O)c(O)c(O)c2)[C@@H](OC(=O)c2cc(O)c(O)c(O)c2)[C@@H]1OC(=O)c1cc(O)c(O)c(O)c1)c1cc(O)c(O)c(O)c1` (stereo not given in full), the inhibition at 10 µM in data set [2] worked out at 43.7%; in data set [5], 51.2%. Moreover, the inhibition at 3 µM was found to be 20.8% in data set [3] and 40.7% in data set [6]. In addition, the inhibition at 1 µM stood at 9.1% in data set [4] and 16% in data set [7].
Turning to `O=C(OC[C@H]1O[C@@H](OC(=O)c2cc(O)c(O)c(O)c2)[C@H](OC(=O)c2cc(O)c(O)c(O)c2)[C@@H](OC(=O)c2cc(O)c(O)c(O)c2)[C@@H]1OC(=O)c1cc(O)c(O)c(O)c1)c1cc(O)c(O)c(O)c1` [PENTAGALLOYL GLUCOSE], the inhibition at 10 µM was determined as 72.3% in data set [2] and 40.7% in data set [5]. Moreover, the inhibition at 3 µM in data set [3] is 28.9%; in data set [6] it was 22.8%. The figures for the inhibition at 1 µM in data set [4] and in data set [7] were 4.2% and 5%, respectively.
On to `O=C(O[C@@H]1O[C@@H]2COC(=O)c3cc(O)c(O)c(O)c3-c3c(cc(O)c(O)c3O)C(=O)O[C@H]2[C@H](OC(=O)c2cc(O)c(O)c(O)c2)[C@H]1OC(=O)c1cc(O)c(O)c(O)c1)c1cc(O)c(O)c(O)c1` [EUGENIIN], for which the figures for the inhibition at 10 µM in data set [2] and in data set [5] were 92.8% and 35.7%, respectively. Moreover, the inhibition at 3 µM was 51.3% in data set [3] and 21.2% in data set [6]. Moreover, the inhibition at 1 µM was 18.4% in data set [4] and 17.2% in data set [7].
